Assay outcomes from PubChem BioAssay.
HKDC1 inhibitor = HKDC1 hexokinase inhibitors, primary screen, biochemical, fluorescence, uHTS; Q2TB90; recombinant HKDC1, G6PDH/diaphorase resazurin coupled fluorescence; inhibition, % at 20 µM; 340,000 tested, 0.16% active;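 active = inhibition above about 35% when tested at 20 µM, limit read from the data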;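 note: plate controls were DMSO wells with enzyme for no effect and DMSO wells lacking enzyme for full effect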
Target sequence (Q2TB90 whole entry, looked up): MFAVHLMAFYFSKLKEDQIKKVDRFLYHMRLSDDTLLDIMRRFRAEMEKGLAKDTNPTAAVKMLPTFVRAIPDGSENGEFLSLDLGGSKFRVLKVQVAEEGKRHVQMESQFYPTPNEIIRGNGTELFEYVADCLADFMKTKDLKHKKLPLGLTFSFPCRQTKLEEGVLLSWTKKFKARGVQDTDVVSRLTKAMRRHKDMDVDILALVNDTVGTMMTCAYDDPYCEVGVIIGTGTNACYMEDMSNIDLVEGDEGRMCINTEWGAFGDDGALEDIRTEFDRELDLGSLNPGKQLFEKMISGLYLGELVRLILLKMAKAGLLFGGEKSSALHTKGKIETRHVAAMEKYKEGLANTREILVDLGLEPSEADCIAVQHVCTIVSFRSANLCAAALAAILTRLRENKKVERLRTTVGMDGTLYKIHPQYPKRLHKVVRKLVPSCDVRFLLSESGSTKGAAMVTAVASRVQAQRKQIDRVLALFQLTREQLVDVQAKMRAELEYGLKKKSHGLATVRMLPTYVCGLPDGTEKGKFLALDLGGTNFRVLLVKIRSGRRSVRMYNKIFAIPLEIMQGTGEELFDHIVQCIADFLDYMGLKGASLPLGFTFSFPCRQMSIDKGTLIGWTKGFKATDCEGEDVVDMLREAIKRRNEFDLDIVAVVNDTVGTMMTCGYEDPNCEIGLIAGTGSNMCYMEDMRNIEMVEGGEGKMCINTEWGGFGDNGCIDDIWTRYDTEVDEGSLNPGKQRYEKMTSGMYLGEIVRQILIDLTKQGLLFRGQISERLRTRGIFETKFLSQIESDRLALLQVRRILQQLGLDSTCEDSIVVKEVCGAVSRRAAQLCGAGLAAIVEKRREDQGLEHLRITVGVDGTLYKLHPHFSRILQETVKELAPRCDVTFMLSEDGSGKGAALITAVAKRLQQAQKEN
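Test system: recombinant HKDC1 (HK5) hexokinase enzyme, produced in-house; Amount: enzyme 5 µg/mL final; Buffer or medium: Tris pH 8.0 buffer with MgCl2, Tween-20, BSA, BME; Reagent: glucose and ATP substrates; Doses: 20 µM test compound, 1% DMSO; Incubation: 90 min reaction incubation at room temperature, dark; Detection: resorufin fluorescence at 613 nm.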
PfGluPho inh = PfG6PD enzyme inhibitors, primary screen, biochemical, fluorescence intensity, uHTS | glucose-6-phosphate dehydrogenase-6-phosphogluconolactonase (Plasmodium falciparum 3D7) | inhibition, % at 20 µM | 350,000 tested, 0.78% active | PfGluPho enzyme, NADPH resazurin-diaphorase fluorescence;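 active = inhibition reaching at least a set limit at 20 µM in the primary screen, cut at about 59% in these data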;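 note: 0% = DMSO wells with substrate and 100% = DMSO wells lacking glucose-6-phosphate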
Diaphorase inh = diaphorase inhibitors and chemical oxidizers, primary screen, counter-screen for diaphorase-coupled primary assays, biochemical, uHTS, resorufin fluorescence; diaphorase resazurin-to-resorufin fluorescence, NADH, 16 min; bacterial (C. kluyveri) enzyme, not human; inhibition, % at 20 µM; 190,000 tested, 0.69% active; AID 1217, 2008;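 active = primary screen inhibition at 20 µM above a set limit, cut at about 50% in these data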;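 note: plate controls were DMSO with full reaction for no effect and wells lacking NADH for full effect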
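material = Clostridium kluyveri diaphorase enzyme | amount = 0.14 U/mL diaphorase, enzyme working solution | schedule = incubation 16 min, room temperature | detection = fluorescence of resorufin formed from resazurin, Ex 544/Em 590 nm | benchmarks = positive control minus NADH, DMSO neutral control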
G6PDH counter = L. mesenteroides G6PDH inhibitors, counter-screen for G6PDH-coupled screening assays, biochemical, Leuconostoc mesenteroides enzyme; Purified L. mesenteroides G6PDH, diaphorase/resazurin coupled fluorescence, 45 min; inhibition, % at 5 µM; 200,000 tested, 0.12% active; in the data active = inhibition above about 50%
Starred values were filed as active, the others as inactive; nt = no result shown. A selection: hits, their analogues and other compounds. The true share with any hit is near 1.3%.

SMILES	HKDC1 inhibitor	PfGluPho inh	Diaphorase inh	G6PDH counter
C#Cc1ccc([C@@H]2C=C(C(=O)N3CCN(Cc4ccc5c(c4)OCO5)CC3)O[C@H](OCCCCO)C2)cc1	1.7	18.2	53.2*	4.6
O=C(NC(=S)Nc1ccc(S(=O)(=O)Nc2nccs2)cc1)c1ccc(Br)o1	-2.8	-42.0	14.6	9.9
Cc1ccc(Nc2nnns2)cc1C	0.8	59.1*	19.5	-6.4
CCCCN(CC)C(=O)CSc1nc2n[nH]c(C)c2c(=N)n1-c1cccc(C)c1	2.7	5.1	66.5*	10.6
COC(=O)Oc1nsnc1N1CCOCC1	-25.0	60.8*	2.1	-4.7
CN(C)CCCN(C(=O)c1cc(-c2cccs2)nc2ccccc12)c1nc2ccc(F)cc2s1	-1.4	-2.0	nt	nt
Cc1cc2nc3ccc(=[N+](C)C)cc-3sc2cc1N	46.9*	101.9*	nt	nt
CCC(=O)OCCNc1cc(SCCC(=O)OC)c2nonc2c1[N+](=O)[O-]	2.9	34.4	71.0*	-10.5
Cc1ccc(N2C(=O)CC(N3CCN(c4ccc(F)cc4)CC3)C2=O)c(C)c1 (configuration not stated)	1.8	2.7	nt	nt
CC1(C)Cc2c(sc(NC(=O)C(=O)N3CCCC3)c2C#N)CO1	-4.3	8.3	nt	nt
Cn1c(O)c(C2=c3ccccc3=NC2=O)[nH]c1=S	-7.8	8.2	-4.9	-4.7
Cc1nn(-c2cc(N3CCCCC3)ccc2N)c(=O)c2ccccc12	-2.8	25.4	26.2	5.4
Oc1c(CN2CCOCC2)cc(COCc2ccccc2)c2cccnc12	4.9	-27.2	52.8*	-4.0
COc1ccccc1/C=C/C(=O)NCC(=O)N/N=C/c1ccccc1	1.0	-8.4	-10.9	9.8
Cc1cccc(C)c1NC(=O)COC(=O)c1c2c(nc3ccccc13)/C(=C\c1ccc3c(c1)OCO3)CCC2	2.4	-7.8	69.8*	4.1
CC(=O)NC(c1ccccc1)c1cc([N+](=O)[O-])c2cccnc2c1O (configuration not stated)	15.3	28.9	56.1*	60.8*
COc1cc(Cl)c(NC2=CC(=O)C(=O)c3ccccc32)c(OC)c1	25.1	12.7	nt	nt
CCN(C(=O)COC(=O)/C=C/c1ccc2c(c1)OCO2)c1c(N)n(Cc2ccccc2)c(=O)[nH]c1=O	-1.6	8.3	nt	nt
CC1=NOC(=O)/C1=C/c1ccc(-c2ccc(Cl)cc2)o1	nt	nt	16.1	0.4
CC(C)N(CC#CCC1(O)c2ccccc2-c2ccccc21)CCO	2.1	20.5	59.8*	16.6
CCOC(=O)N(C)C[C@H]1OCc2cnnn2CCCC(=O)N([C@@H](C)CO)C[C@H]1C	nt	-6.5	nt	nt
N#CC1=C2SCN(Cc3ccccc3)CN2C(=O)CC1c1ccc2c(c1)OCO2 (configuration not stated)	17.0	60.7*	46.1	-10.4
COc1ccc(S(=O)(=O)N2CC(=O)Nc3ccccc32)cc1C	-0.8	-0.4	nt	nt
Cc1nc2ccccc2n1C(=O)c1ccc(Cl)cc1[N+](=O)[O-]	-9.2	6.7	53.7*	16.9
CC(C)(c1cc(Br)c(O)c(Br)c1)c1cc(Br)c(O)c(Br)c1	15.4	-5.4	nt	nt
SMILES	HKDC1 inhibitor	PfGluPho inh	Diaphorase inh	G6PDH counter
CC1=C(CC(=O)c2ccc(Cl)cc2)C(=O)c2ccccc2C1=O	2.6	-0.9	34.0	56.0*
CC(C)c1nc2sc3c(=O)[nH]c(=S)[nH]c3c2c2c1CCC2	nt	nt	85.1*	4.1
CC(C)(C)OC(=O)C[C@H]1C/C=C\C[C@@H](CC(=O)NCCO)C(=O)N[C@H](Cc2ccccc2)COC1=O	-4.0	19.2	nt	nt
Cc1ccc2c(c1C)NC(C(=O)O)C1CC=CC21 (configuration not stated)	38.4*	-8.7	42.7	9.3
Cc1cc(Br)c(NC(=O)CN2CCCC2)c(Br)c1	-4.7	-2.0	nt	nt
COc1ccc(OC)c(S(=O)(=O)N2CCN(C(=O)c3cc(C4CC4)nn3-c3ccccc3)CC2)c1	-2.6	-1.3	nt	nt
O=C(CCCN1C(=O)C2CC=CCC2C1=O)Nc1ccccc1F (configuration not stated)	-6.7	-3.8	nt	nt
Oc1ccc(C2=Nn3c(nnc3-c3ccco3)SC2)cc1O	2.4	-26.0	69.9*	19.1
COc1ccc([C@@H]2[C@@H]3C(=O)N(C(C)(C)C)C(=O)[C@@H]3[C@]3(C)C(=O)N(c4ccc(C(F)(F)F)cc4)C(=O)N23)cc1	2.6	25.9	nt	nt
C=CCn1c(O)c2ccc(C(=O)N=NC(=O)COc3ccccc3F)cc2c1O	2.1	-9.3	nt	nt
Cc1ccc(S(=O)(=O)/N=C2/C=C(Sc3ncn[nH]3)C(=O)c3ccccc32)c(C)c1	nt	nt	69.0*	36.9
CCn1c(=O)n(CC)c2cc(S(N)(=O)=O)ccc21	-5.9	17.5	19.8	5.5
CCCCN(C)S(=O)(=O)c1cc2c(cc1Br)CCN2C(=O)C1CC1	10.2	0.0	nt	nt
Clc1ccc(COn2c(-c3ccc(Cl)cc3)nc3ccccc32)cc1	-0.9	30.8	13.5	0.5
COc1cc(C(=O)COC(=O)c2cnc(C)cn2)ccc1OC(F)F	-2.2	-11.9	nt	nt
Nc1cccc2nsnc12	20.8	43.8	nt	nt
C=C(C)C1CC=C(C)/C(=N\NC(=S)Nc2ccc(C)cc2)C1 (configuration not stated)	-5.0	-9.2	66.0*	4.9
O=C1c2sc3nc4n(c(=O)c3c2CCC1Br)CCCCC4 (configuration not stated)	9.4	79.9*	62.5*	10.0
COc1ccc(NCC(=O)NN=C2CCS(=O)(=O)c3ccc(F)cc32)cc1	8.9	16.9	nt	nt
Cc1ccc(Nc2ncnc(Cl)c2N)cc1	-3.9	11.1	nt	nt
S=C(Nc1ccc2nc(-c3ccccn3)c(-c3ccccn3)nc2c1)N1CCCCC1	16.3	57.1	nt	50.5*
Cc1ccc2nc(N3CCN(c4ccccc4F)CC3)c(C=O)c(=O)n2c1	2.6	0.2	53.2*	17.5
COc1ccccc1/C=C/C=N/n1c(-c2ccncc2)n[nH]c1=S	11.2	10.4	65.4*	5.1
CC(=O)N1C(=S)NC(=O)/C1=C1/C(=O)N(CC(=O)Nc2cccc(C)c2)c2ccccc21	7.7	-6.7	66.6*	2.6
O=c1c2ccccc2c2ccccc2c(=O)n1Nc1ccccc1	nt	-0.4	nt	nt
SMILES	HKDC1 inhibitor	PfGluPho inh	Diaphorase inh	G6PDH counter
O=C(N/N=C/c1ccc(-c2ccccc2[N+](=O)[O-])o1)[C@H]1C[C@@H]1c1ccccc1	6.6	8.1	51.7*	12.8
Cc1ccc2nc(C)cc(SCC(=O)N/N=C/c3ccco3)c2c1	1.9	6.9	nt	nt
CC(C)CNC1=CC(=O)CC(c2ccco2)C1 (configuration not stated)	3.3	1.3	60.9*	16.0
O=C(NCC(c1ccccc1Cl)N1CCCC1)C1CCN(C(=O)Nc2ccccc2)CC1 (configuration not stated)	1.5	-14.5	nt	nt
CC1CCCCN1C(=O)C(=O)c1cn(CC(=O)N2CCCCCC2)c2ccccc12 (configuration not stated)	-2.1	-2.5	nt	nt
CCO[C@H]1OC(C(=O)N2CCN(C)CC2)=C[C@@H](c2ccc(C(F)(F)F)cc2)[C@@H]1CCCO	-5.0	10.6	73.8*	18.4
Oc1ccc(CN2CCC(Cc3ccccc3)CC2)c2cccnc12	-7.2	-13.5	61.8*	29.2
Cc1c(C(=O)N2CCc3ccccc3C2)oc2ccccc12	-1.1	7.3	nt	nt
